Published values of several laboratories.
Each line is one published result; the experiments were not run side by side.
Target: Mitogen-activated protein kinase kinase kinase kinase 1 (MAP4K1, Homo sapiens, UniProt Q92918)

CC1CCCN1c1nccc(-c2cnn3ncccc23)n1 (stereo not shown) — remaining binding (binding; 1 µM): 100%
O=C(NCC1CCOCC1)c1n[nH]cc1NC(=O)c1c(F)cccc1F — remaining binding (binding, competition with immobilised ligand; 1 µM): 71%
CCOCCn1cc(C(=O)Nc2ccc(-n3nc(-c4cccnc4)cc3C(F)(F)F)cn2)ccc1=O — remaining binding (cell-free assay, competition with immobilised ligand; 1 µM): 81%
O=C(NCCCN1CCOCC1)c1ccc(Nc2nccc(-c3cc4ccccc4s3)n2)cc1 — remaining binding (binding, competition with immobilised ligand; 1 µM): 85%
CN(C(=O)c1ccccc1)c1cc(N(C)c2ccc3c(c2)CCc2ccc(C(=O)NCCN4CCOCC4)cc2C3=O)ccc1F — remaining binding (cell-free assay, competition with immobilised ligand; 1 µM): 99%
FC(F)(F)Oc1cccc(-c2cnc3ccc(-c4ccncc4)nn23)c1 — remaining binding (cell-free assay, competition with immobilised ligand; 5 µM): 68%
COc1cnc(Nc2cccc(S(N)(=O)=O)c2)nc1N1CCN(c2ccccc2)CC1 — remaining binding (binding, competition with immobilised ligand; 1 µM): 88%
O=C(c1ccc(Nc2nccc(-c3cc4ccccc4s3)n2)cc1)N1CCC(N2CCCC2)CC1 — remaining binding (binding, competition with immobilised ligand; 1 µM): 84%
c1cnn2ncc(-c3ccnc(N4CCC45COC5)n3)c2c1 — remaining binding (binding; 1 µM): 100%
CS(=O)(=O)c1cc(C2(NC(=O)c3cncc4c3cnn4-c3ccc(F)cc3)CC2)ccn1 — remaining binding (cell-free assay, competition with immobilised ligand; 1 µM): 89%
C[C@@H](c1ccc(-n2cnc3c(N)ncnc32)cc1)N1CCc2nn(C)c(Cc3ccccc3)c2C1=O — remaining binding (binding, competition with immobilised ligand; 0.1 µM): 100%
F[C@@H]1CCN(c2nccc(-c3cnn4ncccc34)n2)C1 — remaining binding (binding; 1 µM): 100%
CN(C)C(=O)Cn1cc(-c2nc([C@@](C)(c3ccc(-c4cnc(N)nc4)cc3)C3CC3)no2)cn1 — remaining binding (cell-free assay, competition with immobilised ligand; 1 µM): 100%
C[C@H]1CCN(c2nccc(-c3cnn4ncccc34)n2)C1 — remaining binding (binding; 1 µM): 99%
COc1ncc2cc3ccccc3nc2c1C#N — remaining binding (cell-free assay, competition with immobilised ligand; 5 µM): 89%
Nc1ncc2c(n1)-c1c([nH]c3ccc(C#CC4CC4)cc13)CCCC2 — remaining binding (binding, competition with immobilised ligand; 1 µM): 100%
N[C@@H]1CCN(c2nccc(-c3cnn4ncccc34)n2)C1 — remaining binding (binding; 1 µM): 100%
CSc1cccnc1N1CCN(Cc2nc3ccccc3[nH]2)CC1 — remaining binding (cell-free assay, competition with immobilised ligand; 1 µM): 100%
CN(CCCC(F)(F)F)c1nccc(-c2cnn3ncccc23)n1 — remaining binding (binding; 1 µM): 95%
COc1cnc(Nc2cccc(S(N)(=O)=O)c2)nc1N1CCN(c2ccccc2)C(=O)C1 — remaining binding (binding, competition with immobilised ligand; 1 µM): 87%
FC(F)(F)c1ccc2c(c1)nc(-c1cccnc1)n2C1CC1 — remaining binding (cell-free assay, competition with immobilised ligand; 1 µM): 93%
O=C(c1ccc(Nc2ncc(Cl)c(-c3ccc(Cl)s3)n2)cc1)N1CCC(N2CCCC2)CC1 — remaining binding (binding, competition with immobilised ligand; 1 µM): 12%
